ChEMBL document CHEMBL1122869, “Substituted benzamides with conformationally restricted side chains. 1. Quinolizidine derivatives as selective gastric prokinetic agents” (1985)

Assays:
Rattus norvegicus [1] = test: Tested for stimulation of intragastric pressure in rat on sc administration; range 1-50 mg/kg; assay type: functional
Outline: (§1)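 Male Wistar rats (200-500 g) with chronic gastric fistula, fasted overnight and restrained in Bollman cages. Only animals with basal motility <4 mmHg mean amplitude were used. Pressure waves were recorded via the fistula through a transducer over four 10-min periods before and after sc dosing, and the mean motility index was derived from them. Usually four groups of 10 rats received graded doses or vehicle.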

Rattus norvegicus [2] = test: Tested for stimulation of intragastric pressure in ra0t on sc administration; range 1-50 mg/kg
Mus musculus = test: Tested for anti-apomorphine climbing activity in mouse on sc administration
Rattus norvegicus [3] = test: Tested for stimulation of intragastric pressure in rat on sc administration; assay type: functional; outline: as §1
Rattus norvegicus [4] = test: Tested for stimulation of intragastric pressure in rat on sc administration; range 1-10 mg/kg; assay type: functional; outline: as §1
[5] = Rattus norvegicus, read-out: ED50
[6] = Mus musculus, sc, read-out: ED50

In the case of COc1cc(N)c(Cl)cc1C(=O)NC1CCC2CCCCN2C1 (configuration not stated), the ED50 (Rattus norvegicus [1]) is reported as 1 mg/kg.

COc1cc(N)c(Cl)cc1C(=O)NC1CCCN2CCCCC12 (configuration not stated) was tested, and the ED50 (Rattus norvegicus [2]) was 1 mg/kg.

For COc1cc(N)c(Cl)cc1C(=O)NC1CCCN2CCCCC12 (stereo in doubt; 2a), the ED50 (Mus musculus) was >50 mg/kg and the ED50 (Rattus norvegicus [1]) was 1 mg/kg.

In the case of COc1cc(N)c(Cl)cc1C(=O)NC1CCCN2CCCCC12 (stereo in doubt; 2b), the ED50 (Mus musculus) is reported as 0.4 mg/kg and the ED50 (Rattus norvegicus [1]; [5]) is reported as > 50 mg/kg.

Compound COc1cc(N)c(Cl)cc1C(=O)NC1CCC2CCCCN2C1 (stereo in doubt; 2c) has an ED50 (Mus musculus) of 12 mg/kg and an ED50 (Rattus norvegicus [1]; [5]) of 1 mg/kg.

Work on COc1cc(N)c(Cl)cc1C(=O)NC1CCN2CCCCC2C1 (stereo in doubt; 2e) yielded an ED50 (Mus musculus) of 7 mg/kg and an ED50 (Rattus norvegicus [3]) of 4 mg/kg.

With COc1cc(N)c(Cl)cc1C(=O)NC1CCN2C(C)CCCC2C1 (stereo in doubt; 2f) [BRL-20627] the ED50 (Mus musculus) was >50 mg/kg and the ED50 (Rattus norvegicus [1]; [5]) was 1 mg/kg.

In the case of COc1cc(N)c(Cl)cc1C(=O)NC1CCN2CCCCC2C1 (stereo in doubt; 2g), the ED50 (Mus musculus) is reported as 25 mg/kg and the ED50 (Rattus norvegicus [3]) is reported as 0.8 mg/kg.

Compound COc1cc(N)c(Cl)cc1C(=O)NC1CCC2CCCCN2C1 (stereo in doubt; form 1) has an ED50 (Mus musculus) of 10 mg/kg and an ED50 (Rattus norvegicus [4]) of 1 mg/kg.

Work on COc1cc(N)c(Cl)cc1C(=O)NC1CCN2C(C)CCCC2C1 (stereo in doubt; form 1) [BRL-20627] yielded an ED50 (Mus musculus; [6]) of 25 mg/kg and an ED50 (Rattus norvegicus [3]; [5]) of 0.8 mg/kg.

With COc1cc(N)c(Cl)cc1C(=O)NC1CCC2CCCCN2C1 (stereo in doubt; form 2) the ED50 (Mus musculus; [6]) was 10 mg/kg and the ED50 (Rattus norvegicus [4]; [5]) was 1 mg/kg.

For COc1cc(N)c(Cl)cc1C(=O)NC1CCN2C(C)CCCC2C1 (stereo in doubt; form 2) [BRL-20627], the ED50 (Mus musculus) was 25 mg/kg and the ED50 (Rattus norvegicus [3]) was 0.8 mg/kg.

With COc1cc(N)c(Cl)cc1C(=O)NC1CCN2C(C)CCCC2C1 (configuration not stated) [BRL-20627] the ED50 (Rattus norvegicus [1]) was 1 mg/kg.

CCN(CC)CCNC(=O)c1cc(Cl)c(N)cc1OC [METOCLOPRAMIDE] was tested, and the ED50 (Mus musculus) was 0.75 mg/kg, the ED50 (Mus musculus; [6]) was 0.75 mg/kg and the ED50 (Rattus norvegicus [3]) was 1 mg/kg. It also gave an ED50 (Rattus norvegicus [3]; [5]) of 1 mg/kg.
